In ChEMBL document CHEMBL5046221, “Identification of Pyrimidine-Based Lead Compounds for Understudied Kinases Implicated in Driving Neurodegeneration” (J Med Chem, 2022):

Legend:
[1] = Kinetic solubility of compound in PBS at pH 7.4 incubated for 24 hrs by chemiluminscent nitrogen detection method; assay type: physicochemical; details: buffer, pH 7.4, 24 h
Summary of the method: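 Filtrates were quantified by total chemiluminescent nitrogen determination against a calibration curve, with correction for background nitrogen from DMSO and medium.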

[2] = biological target: Bone morphogenetic protein receptor type-1B (Homo sapiens, UniProt O00238); assay: Inhibition of recombinant human BMPR1B (148 to end residues) using casein as substrate incubated for 40 mins in presence of [gamma-33P-ATP] by radiometric scintillation assay
Summary of the method: (§1)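 Eurofins radiometric enzymatic assay with ATP at Km for each kinase. IC50 was derived from a 9-point dose–response curve run in duplicate.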

[3] = biological target: BMP-2-inducible protein kinase (Homo sapiens, UniProt Q9NSY1); assay: Residual activity of human BMP2K at 1 uM using peptide as substrate incubated for 120 mins in presence of [gamma-33P-ATP] by radiometric scintillation assay relative to control
[4] = biological target: T1, Serine/threonine-protein kinase 17A (Homo sapiens, UniProt Q9UEE5); assay: Displacement of tracer K9 from NLuc fused DRAK1 (unknown origin) expressed in HEK293 cells by NanoBRET assay; assay type: cell-based
T1 sequence (Q9UEE5 whole entry): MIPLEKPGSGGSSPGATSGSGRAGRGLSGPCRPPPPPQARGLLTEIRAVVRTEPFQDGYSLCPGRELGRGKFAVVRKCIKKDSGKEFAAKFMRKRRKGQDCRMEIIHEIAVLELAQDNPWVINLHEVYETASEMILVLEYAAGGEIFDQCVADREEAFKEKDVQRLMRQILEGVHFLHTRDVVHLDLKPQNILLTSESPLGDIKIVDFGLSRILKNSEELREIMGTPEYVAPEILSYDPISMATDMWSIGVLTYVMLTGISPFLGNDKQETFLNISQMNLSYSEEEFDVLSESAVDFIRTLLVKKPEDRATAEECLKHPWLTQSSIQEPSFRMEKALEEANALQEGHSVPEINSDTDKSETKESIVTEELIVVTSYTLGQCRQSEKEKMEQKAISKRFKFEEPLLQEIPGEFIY

[5] = Effective permeability in PBS at 7.4 incubated for 5 hrs by PAMPA analysis; assay type: ADME; details: pH 7.4, 5 h
Summary of the method: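 PAMPA: DMSO stocks were diluted in PBS pH 7.4 and placed in the donor compartment, with PBS pH 7.4 in the acceptor, for 5 h. Both compartments were quantified by CLND against a calibration curve, with background nitrogen correction. Effective permeability was calculated from donor and acceptor concentrations using measured rather than assumed solubility.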

[6] = biological target: T2, Serine/threonine-protein kinase TBK1 (Homo sapiens, UniProt Q9UHD2); assay: Displacement of tracer K5 from NLuc fused TBK1 (unknown origin) expressed in HEK293 cells by NanoBRET assay; assay type: cell-based
T2 sequence (Q9UHD2 whole entry): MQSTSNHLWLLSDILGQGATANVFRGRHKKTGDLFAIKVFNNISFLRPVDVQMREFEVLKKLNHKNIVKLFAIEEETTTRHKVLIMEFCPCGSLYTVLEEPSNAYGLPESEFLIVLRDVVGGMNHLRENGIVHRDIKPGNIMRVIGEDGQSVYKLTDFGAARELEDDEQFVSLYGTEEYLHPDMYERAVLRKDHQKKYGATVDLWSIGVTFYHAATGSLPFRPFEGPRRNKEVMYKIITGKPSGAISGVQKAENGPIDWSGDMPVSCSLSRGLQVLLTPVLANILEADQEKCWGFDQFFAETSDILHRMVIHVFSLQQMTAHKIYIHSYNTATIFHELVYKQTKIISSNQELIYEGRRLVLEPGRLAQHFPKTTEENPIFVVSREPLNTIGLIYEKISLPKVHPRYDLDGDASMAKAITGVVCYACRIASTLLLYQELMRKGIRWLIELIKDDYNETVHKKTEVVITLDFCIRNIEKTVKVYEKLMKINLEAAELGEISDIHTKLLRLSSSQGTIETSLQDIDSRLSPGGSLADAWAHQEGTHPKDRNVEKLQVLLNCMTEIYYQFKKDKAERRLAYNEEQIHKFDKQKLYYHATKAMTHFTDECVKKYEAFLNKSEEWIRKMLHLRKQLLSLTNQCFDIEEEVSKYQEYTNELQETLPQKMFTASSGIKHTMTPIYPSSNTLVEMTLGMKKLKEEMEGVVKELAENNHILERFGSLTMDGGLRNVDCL
Summary of the method: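 HEK293 cells grown in DMEM with 10% FBS at 37 °C, 5% CO2. NanoBRET assay run in dose–response per manufacturer's protocol with tracer K-5 at 0.5 μM. SEM calculated for assays run more than once.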

[7] = biological target: Casein kinase II subunit alpha (Homo sapiens, UniProt P68400); assay: Inhibition of full length recombinant human CSNK2A1 using RRRDDDSDDD as substrate incubated for 40 mins in presence of [gamma-33P-ATP] by radiometric scintillation assay; summary of the method: as §1
[8] = biological target: T3, Inhibitor of nuclear factor kappa-B kinase subunit epsilon (Homo sapiens, UniProt Q14164); assay: Inhibition of full length recombinant human IKKepsilon using casein as substrate incubated for 40 mins in presence of [gamma-33P-ATP] by radiometric scintillation assay
T3 sequence (Q14164 whole entry): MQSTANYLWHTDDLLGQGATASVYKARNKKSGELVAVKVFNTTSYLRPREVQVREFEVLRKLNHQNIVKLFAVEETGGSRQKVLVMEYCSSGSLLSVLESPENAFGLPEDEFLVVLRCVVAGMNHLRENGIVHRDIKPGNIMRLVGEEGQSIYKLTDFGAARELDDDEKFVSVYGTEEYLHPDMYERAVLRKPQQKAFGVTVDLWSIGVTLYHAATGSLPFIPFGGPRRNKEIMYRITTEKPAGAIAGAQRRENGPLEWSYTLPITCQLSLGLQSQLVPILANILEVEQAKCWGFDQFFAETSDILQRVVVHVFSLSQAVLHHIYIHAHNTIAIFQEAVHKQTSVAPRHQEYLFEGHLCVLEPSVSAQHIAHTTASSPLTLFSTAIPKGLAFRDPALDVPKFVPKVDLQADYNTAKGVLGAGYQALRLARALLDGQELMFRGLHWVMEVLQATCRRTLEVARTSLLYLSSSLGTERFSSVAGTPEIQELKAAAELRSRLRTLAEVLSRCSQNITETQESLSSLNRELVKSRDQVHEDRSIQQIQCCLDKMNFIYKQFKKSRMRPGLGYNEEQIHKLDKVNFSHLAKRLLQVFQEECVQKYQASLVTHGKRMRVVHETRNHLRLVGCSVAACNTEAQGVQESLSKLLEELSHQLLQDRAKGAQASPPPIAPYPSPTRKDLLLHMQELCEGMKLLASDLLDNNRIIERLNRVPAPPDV
Summary of the method: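 Eurofins radiometric kinase assay run at ATP equal to Km for each kinase. 9-point dose–response in duplicate gives the IC50.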

Chain of BMP-2-inducible protein kinase (Q9NSY1 whole entry, looked up, the tested form may be a part): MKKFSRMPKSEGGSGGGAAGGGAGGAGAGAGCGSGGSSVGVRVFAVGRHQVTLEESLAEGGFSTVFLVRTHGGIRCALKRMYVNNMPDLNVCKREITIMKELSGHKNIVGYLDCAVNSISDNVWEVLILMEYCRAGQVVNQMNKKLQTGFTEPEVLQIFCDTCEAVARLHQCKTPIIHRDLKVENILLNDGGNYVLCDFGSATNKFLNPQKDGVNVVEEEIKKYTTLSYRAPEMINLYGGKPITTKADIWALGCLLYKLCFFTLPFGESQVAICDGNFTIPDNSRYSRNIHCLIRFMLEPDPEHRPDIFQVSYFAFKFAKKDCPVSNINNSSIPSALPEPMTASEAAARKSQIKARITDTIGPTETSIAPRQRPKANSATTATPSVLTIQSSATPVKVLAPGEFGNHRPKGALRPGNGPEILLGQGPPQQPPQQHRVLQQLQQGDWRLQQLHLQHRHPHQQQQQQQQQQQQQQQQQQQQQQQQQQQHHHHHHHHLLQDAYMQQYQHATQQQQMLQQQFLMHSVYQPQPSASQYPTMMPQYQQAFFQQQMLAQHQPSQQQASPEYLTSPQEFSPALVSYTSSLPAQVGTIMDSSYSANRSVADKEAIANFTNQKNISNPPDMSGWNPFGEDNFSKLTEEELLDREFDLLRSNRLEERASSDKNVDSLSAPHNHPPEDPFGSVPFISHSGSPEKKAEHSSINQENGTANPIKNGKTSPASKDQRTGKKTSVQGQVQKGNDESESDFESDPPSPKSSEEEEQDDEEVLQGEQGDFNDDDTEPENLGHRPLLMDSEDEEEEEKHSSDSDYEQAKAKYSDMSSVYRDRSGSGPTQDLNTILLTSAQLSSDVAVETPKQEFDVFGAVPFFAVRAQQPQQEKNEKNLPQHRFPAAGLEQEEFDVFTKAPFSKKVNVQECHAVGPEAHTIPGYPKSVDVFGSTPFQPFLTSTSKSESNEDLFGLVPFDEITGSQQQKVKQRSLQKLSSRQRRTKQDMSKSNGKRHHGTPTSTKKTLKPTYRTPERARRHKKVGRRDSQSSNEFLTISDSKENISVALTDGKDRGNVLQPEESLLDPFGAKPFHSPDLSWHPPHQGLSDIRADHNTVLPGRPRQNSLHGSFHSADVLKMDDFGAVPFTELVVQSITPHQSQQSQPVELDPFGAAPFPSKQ
Chain of Casein kinase II subunit alpha (P68400 whole entry): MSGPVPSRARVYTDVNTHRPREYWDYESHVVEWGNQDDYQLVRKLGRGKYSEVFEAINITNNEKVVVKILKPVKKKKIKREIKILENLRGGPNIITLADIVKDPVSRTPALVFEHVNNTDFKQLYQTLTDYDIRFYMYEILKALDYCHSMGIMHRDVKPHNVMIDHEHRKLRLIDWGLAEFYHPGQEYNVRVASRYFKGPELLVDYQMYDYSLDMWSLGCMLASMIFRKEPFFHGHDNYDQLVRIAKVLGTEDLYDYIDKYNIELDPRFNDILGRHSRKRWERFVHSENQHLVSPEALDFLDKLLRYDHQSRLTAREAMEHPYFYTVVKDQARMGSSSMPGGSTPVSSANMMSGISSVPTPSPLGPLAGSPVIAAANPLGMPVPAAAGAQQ
Chain of Bone morphogenetic protein receptor type-1B (O00238 whole entry): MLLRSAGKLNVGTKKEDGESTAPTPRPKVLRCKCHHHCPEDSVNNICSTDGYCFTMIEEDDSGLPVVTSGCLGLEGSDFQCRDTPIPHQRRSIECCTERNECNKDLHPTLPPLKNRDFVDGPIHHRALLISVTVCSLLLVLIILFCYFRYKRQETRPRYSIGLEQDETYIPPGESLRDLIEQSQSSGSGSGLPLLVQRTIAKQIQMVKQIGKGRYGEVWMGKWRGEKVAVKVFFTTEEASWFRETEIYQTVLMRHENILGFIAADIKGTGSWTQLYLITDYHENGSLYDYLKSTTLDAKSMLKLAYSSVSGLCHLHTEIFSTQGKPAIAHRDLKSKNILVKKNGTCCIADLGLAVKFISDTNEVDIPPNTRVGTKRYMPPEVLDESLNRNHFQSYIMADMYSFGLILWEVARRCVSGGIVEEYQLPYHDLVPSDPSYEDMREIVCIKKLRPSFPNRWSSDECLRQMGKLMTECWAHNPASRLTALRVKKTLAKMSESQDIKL

| SMILES | Kinetic solubility [1] [µM] | IC50 [2] [µM] | % control [3] [%] | IC50 [4] [µM] | Peff [5] | IC50 [6] [µM] | IC50 [7] [µM] | Peff ([5]; BLD = below limit of detection) | Kinetic_solubility [1] [µM] | IC50 [8] [µM] |
| --- | --- | --- | --- | --- | --- | --- | --- | --- | --- | --- |
| c1cc(CN2CCOCC2)cc(Nc2nccc(NCCc3cnc[nH]3)n2)c1 | 200 | 9.03 | 58 | > 10 | 1.66 10^-7 cm/s | > 10 |  |  |  |  |
| NS(=O)(=O)c1ccc(CNc2nc(Nc3cccc(CN4CCOCC4)c3)ncc2Br)cc1 | 4.7 |  |  | > 10 |  | > 10 | > 10 | Bld |  |  |
| NS(=O)(=O)c1ccc(CNc2nc(Nc3cccc(NC(=O)N4CCCC4)c3)ncc2Br)cc1 |  |  |  | > 10 |  | 6.17 |  | Bld | 20 |  |
| NS(=O)(=O)c1ccc(CNc2nc(Nc3cccc(CN4CCOCC4)c3)ncc2C2CC2)cc1 |  |  |  | > 10 | 7.09 10^-7 cm/s | 2.05 |  |  | 118.7 | 1.31 |
